Laboratory results from ChEMBL document CHEMBL4043171, “Chemoselective fluorination and chemoinformatic analysis of griseofulvin: Natural vs fluorinated fungal metabolites” (Bioorg Med Chem, 2017).
pIC50: −log10 of the molar value. Activity calls are given as the source filed them. No cut-off for these calls is given here.

Key:
MDA-MB-435 [1] = test: Cytotoxicity against human MDA-MB-435 cells assessed as reduction in cell viability by cell titer 96 aqueous one solution cell proliferation assay; assay type: functional, cell-based
Procedure, shortened: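 Cells were grown in RPMI 1640 with 10% FBS and penicillin/streptomycin at 37°C under 5% CO2. Log-phase cells were trypsinized, washed twice, seeded at 5,000 per well and incubated overnight. Compounds were added at final 20, 4, 0.8, 0.16 and 0.032 µM in 0.5% DMSO and incubated for 72 h at 37 °C. Viability was read by MTS-type absorbance assay as % survival versus DMSO control. Vinblastine served as positive control.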

OVCAR-3 [2] = test: Cytotoxicity against human OVCAR3 cells assessed as reduction in cell viability by cell titer 96 aqueous one solution cell proliferation assay; assay type: functional, cell-based
MDA-MB-231 = test: Cytotoxicity against human MDA-MB-231 cells assessed as reduction in cell viability at 50 uM by cell titer 96 aqueous one solution cell proliferation assay; assay type: functional, cell-based
Nannizzia gypsea = test: Antifungal activity against Microsporum gypseum at 25 ug/disc incubated for 5 days by agar disk diffusion method; assay type: functional; settings: 120 h, read-out: DIZ
Procedure, shortened: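 Conidia of M. gypseum, kept on Sabouraud dextrose agar, were harvested in sterile water and adjusted to 0.5–1.0 OD at 600 nm (~10^5 cells/mL). The suspension was seeded onto Mueller-Hinton agar with 2% glucose and 0.5 µg/ml methylene blue. Compounds in DMSO were loaded at 25 µg per 6 mm paper disk. Inhibition-zone diameters (mm) were read after 5 d, as mean ± SD of four replicates.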

Huh7.5.1 = test: Cytotoxicity against human Huh7.5.1 cells assessed as reduction in cell viability by ATPlite assay; settings: Huh-7.5.1
MDA-MB-435 [3] = test: Cytotoxicity against human MDA-MB-435 cells assessed as reduction in cell viability at 50 uM by cell titer 96 aqueous one solution cell proliferation assay; assay type: functional, cell-based
OVCAR-3 [4] = test: Cytotoxicity against human OVCAR3 cells assessed as reduction in cell viability at 50 uM by cell titer 96 aqueous one solution cell proliferation assay; assay type: functional, cell-based

| SMILES | pIC50 (MDA-MB-435 [1]) | pIC50 (OVCAR-3 [2]) | Activity (MDA-MB-231) | zone of inhibition at 25 µg/disc (Nannizzia gypsea) [mm] | pIC50 (Huh7.5.1) | Activity (MDA-MB-435 [3]) | Activity (OVCAR-3 [4]) |
| --- | --- | --- | --- | --- | --- | --- | --- |
| COC1=CC(=O)C[C@@H](C)[C@]12Oc1c(Cl)c(OC)cc(OC)c1C2=O [GRISEOFULVIN] | 5.19 | 4.31 | inactive | 35 | 4.60 to 5.00 |  |  |
| COC1=CC(=O)C[C@@H](C)[C@]12Oc1cc(OC)c(F)c(OC)c1C2=O |  |  | inactive | 0 |  | inactive | inactive |
| COC1=CC(=O)C[C@@H](C)[C@]12Oc1cc(O)cc(OC)c1C2=O |  |  | inactive | 0 |  | inactive | inactive |
| COC1=CC(=O)C2=C(O[C@]3(C2=O)C(OC)=CC(=O)C[C@H]3C)C1(F)Cl (mixture of isomers) |  |  | inactive | 0 |  | inactive | inactive |
| COC1=CC(=O)C[C@@H](C)[C@]12Oc1cc(OC)cc(OC)c1C2=O |  |  | inactive | 0 |  | inactive | inactive |
| COC1=CC(=O)C[C@@H](C)[C@]12Oc1c(Cl)c(OC)c(F)c(OC)c1C2=O |  |  | inactive | 23 |  | inactive | inactive |
| COC1=CC(=O)C[C@@H](C)[C@]12Oc1c(F)c(OC)cc(OC)c1C2=O | 4.66 |  | inactive | 34 | 4.60 to 5.00 |  | inactive |
| COC1=CC(=O)C[C@@H](C)[C@]12Oc1c(Cl)c(O)cc(OC)c1C2=O |  |  | inactive | 0 |  | inactive | inactive |
| COC1=CC(=O)[C@H](O)[C@@H](C)[C@]12Oc1c(Cl)c(OC)cc(OC)c1C2=O |  |  | inactive | 0 |  | inactive | inactive |
| COC1=CC(=O)[C@H](O)[C@@H](C)[C@]12Oc1c(F)c(OC)cc(OC)c1C2=O |  |  | inactive | 0 |  | inactive | inactive |
| COC1=CC(=O)[C@H](O)[C@@H](C)[C@]12Oc1cc(OC)cc(OC)c1C2=O |  |  | inactive | 0 |  | inactive | inactive |
| COC1=CC(=O)[C@H](O)[C@@H](C)[C@]12Oc1cc(OC)c(F)c(OC)c1C2=O |  |  | inactive | 0 |  | inactive | inactive |
